Published values gathered from unrelated publications.
Each line is one published result; the experiments were not run side by side.

CC(C)[C@@H]1NC(=O)[C@@H](CCCNC(=N)N)NC(=O)[C@H]([C@@H](C)O)NC(=O)[C@@H](C)NC(=O)[C@H](Cc2ccccc2)NC(=O)[C@@H](Cc2ccccc2)NC1=O — haemolysis (haemolysis; human; 100 µM): < 10%
C[C@]1(O)CCCN(c2nc(Nc3ccc(S(=O)(=O)N[C@H]4CC[C@H](CN5CCN(c6ccc(C7CCC(=O)NC7=O)c(F)c6)CC5)CC4)cc3F)ncc2C(F)(F)F)C1 (stereo partly shown) — clearance (rat, plasma; intravenous, 2 mg/kg): 6 mL/min/kg
C[C@H]1Oc2cc(cnc2N)-c2c(nn(C)c2C#N)CN(C)C(=O)c2ccc(F)cc21 — CL/F (male Sprague-Dawley rat, plasma; oral, 50 mg/kg, single dose): 16.7 mL/min/kg
CC(C)[C@@H]1NC(=O)[C@@H](CCCNC(=N)N)NC(=O)[C@H]([C@@H](C)O)NC(=O)[C@@H](CCCCN)NC(=O)[C@H](Cc2ccccc2)NC(=O)[C@@H](Cc2ccccc2)NC1=O — haemolysis (haemolysis; human; 100 µM): < 10%
CCCCCCCCNC(C)C(O)c1ccc(SC(C)C)cc1 (stereo not shown) — haemolysis (haemolysis; human; 50 µM, 3 h): > 18%
C[C@]1(O)CCCN(c2nc(Nc3ccc(S(=O)(=O)N[C@H]4CC[C@H](CN5CCN(c6ccc(C7CCC(=O)NC7=O)cc6F)CC5)CC4)cc3F)ncc2C(F)(F)F)C1 (stereo partly shown) — clearance (rat, plasma; intravenous, 2 mg/kg): 12 mL/min/kg
CC(C)[C@H](N)C(=O)N[C@H](Cc1ccccc1)C(=O)N[C@@H](Cc1ccccc1)C(=O)N[C@H](CCCN)C(=O)N[C@H](C(=O)N[C@H](CCCNC(=N)N)C(=O)O)[C@@H](C)O — haemolysis (haemolysis; human; 100 µM): < 10%
CCCc1nc2c(C)cc(-c3nc4ccccc4n3C)cc2n1Cc1ccc(-c2ccccc2C(=O)O)cc1 — CL/F (male Sprague-Dawley rat, plasma; oral, 8 mg/kg, single dose): 78 mL/min/kg
C[C@]1(O)CCCN(c2nc(Nc3ccc(S(=O)(=O)N[C@@H]4CCN(CC5CCN(c6ccc(C7CCC(=O)NC7=O)cc6F)CC5)C[C@H]4F)cc3F)ncc2C(F)(F)F)C1 (stereo partly shown) — clearance (rat, plasma; intravenous, 2 mg/kg): 12 mL/min/kg
CO[C@H]1C[C@H](O[C@@H]2/C(C)=C/C[C@@H]3C[C@@H](C[C@]4(CC[C@H](C)[C@@H](C5CCCCC5)O4)O3)OC(=O)[C@@H]3C=C(C)/C(=N/O)[C@H]4OC/C(=C\C=C\[C@@H]2C)[C@]43O)O[C@@H](C)[C@@H]1O — haemolysis (haemolysis; human; 50 µM, 3 h): > 18%
